Measured values gathered from unrelated publications.
Protocols differ between the studies behind these lines.
Cell line: MCF7
Read-out: cell growth or viability

SMILES	method	time	IC50
FC(F)(F)c1cccc(Nc2ncnc3ccc(-c4ccc5c(c4)OCO5)cc23)c1	MTT	24 h	6.74 µM
CSc1ccc(-c2nc3ccc(C)cc3[nH]2)cc1	MTT	48 h	45 µM
O=C(Nc1nnnn1C1CCCCC1)c1ccc2ccccc2c1	–	48 h	2.38 µM
CSc1nc(/N=C/c2cc([N+](=O)[O-])ccc2O)n(-c2ccc(C(=O)O)cc2)n1	MTT	–	20 µM
Cc1ccc2nc(-c3ccc(Cl)cc3Cl)[nH]c2c1	MTT	48 h	57.2 µM
O=C(/C=C/c1ccc(O)c(O)c1)O[C@@H]1C[C@](O)(C(=O)O)C[C@@H](O)[C@H]1O	WST-1	48 h	9.5 µM
Cc1ccc2nc(-c3ccc(Cl)cc3)n(Cc3ccccc3)c2c1	MTT	–	5.66 µM
O=C(NC(=S)NCc1ccccc1)c1ccc2ccccc2c1	–	48 h	4.99 µM
Oc1cccc(Nc2ccc3ncnc(Nc4cccc(C(F)(F)F)c4)c3c2)c1	MTT	24 h	20.5 µM
O=C(/C=C/c1ccccc1)c1ccccc1	resazurin	72 h	> 50 µM
Oc1ccc(-c2csc(Nc3ccc4c(O)ncnc4c3)n2)cc1	MTT	–	7.43 µM
O=C1C[C@@H](c2ccc(O)cc2)Oc2cc(O)cc(O)c21	MTT	48 h	4.75 µM
COc1cc2ncnc(Nc3ccc(F)c(Cl)c3)c2cc1NC(=O)N/N=C/c1cccn1CCCN1CCOCC1	MTT	72 h	1.44 µM
c1cnc2c(c1)ccc1cccnc12	MTT	48 h	> 50 µM
CC(C)NCC(O)COc1ccccc1-c1ccccc1OCC(O)CNC(C)C (stereo not shown)	MTT	72 h	> 75 µM
c1ccc2cc(-c3nnc(NC4CCCCC4)[nH]3)ccc2c1	–	48 h	1.75 µM
CC/C(=C(/c1ccc(OCCNC)cc1)c1ccc(B2OC(C)(C)C(C)(C)O2)cc1)c1ccccc1	–	5 days	0.708 µM
COc1cccc2c1C(=O)c1c(O)c3c(c(O)c1C2=O)C[C@@](O)(C(=O)CO)C[C@@H]3O[C@H]1C[C@H](N)[C@H](O)[C@H](C)O1	MTT	–	19.7 µM
Oc1ccccc1-c1nc2ccccc2[nH]1	MTT	48 h	> 100 µM
Cc1cc(C)n(-c2nc(Nc3ccc(Cl)cc3)nc(-n3nc(C)cc3C)n2)n1	MTT	72 h	2.29 µM
O=S(=O)(NN=Cc1cn(CCN2CCOCC2)c2ccccc12)c1ccc2ccccc2c1	MTT	48 h	29.9 µM
CCOc1ccc(-c2nc3ccc(C)cc3[nH]2)cc1	MTT	48 h	> 100 µM
CS(=O)(=O)c1nc(N)n(-c2ccc(C(=O)O)cc2)n1	MTT	–	21.9 µM
CC1CCC(OCn2c[n+](Cc3ccccc3)c3ccccc32)CC1 (stereo not shown)	MTT	72 h	27 µM
CCN(CC)CCn1cccc1/C=N/NC(=O)Nc1cc2c(Nc3ccc(F)c(Cl)c3)ncnc2cc1O[C@H]1CCOC1	MTT	72 h	1.28 µM

SMILES	method	time	IC50
COc1ccc(S(=O)(=O)NN=Cc2cn(CCN3CCOCC3)c3ccccc23)cc1	MTT	48 h	62.8 µM
COc1ccnc(-c2cc(OC)ccn2)c1	MTT	48 h	> 50 µM
CCN(CC)CCCn1cccc1/C=N/NC(=O)Nc1cc2c(Nc3ccc(F)c(Cl)c3)ncnc2cc1O[C@H]1CCOC1	MTT	72 h	2.49 µM
O=c1cc(-c2ccc(O)c(O)c2)oc2cc(O)cc(O)c12	WST-1	48 h	13.4 µM
Fc1ccc(-c2nc3ccccc3n2Cc2ccccc2)cc1	MTT	–	31.5 µM
COc1c2c(cc3c1OCO3)[C@]13C=C[C@H](OC)C[C@H]1N(C2)C[C@H]3OC(=O)c1cccc(C)c1	WST-1	–	> 10 µM
COc1cc([C@@H]2c3cc4c(cc3[C@@H](O[C@@H]3O[C@@H]5CO[C@@H](C)O[C@H]5[C@H](O)[C@H]3O)[C@H]3COC(=O)[C@H]23)OCO4)cc(OC)c1O	MTT	48 h	32.8 µM
COc1nc(OCc2cccc(-c3ccccc3)c2C)ccc1CNCCNC(C)=O	MTT	–	6.2 µM
C[C@H]1O[C@@H](n2cc(F)c(=O)[nH]c2=O)[C@H](O)[C@@H]1O	CCK-8	48 h	> 50 µM
COc1cccc(-c2nc3ccc(C)cc3[nH]2)c1	MTT	48 h	50.6 µM
O=C(N/N=C/c1cccn1CCCN1CCCCC1)Nc1cc2c(Nc3ccc(F)c(Cl)c3)ncnc2cc1O[C@H]1CCOC1	MTT	72 h	1.32 µM
CS(=O)(=O)c1ccc(-n2cc(/C=N/N=c3\[nH]c(-c4ccc(Br)cc4)cs3)c(-c3ccc(Br)cc3)n2)cc1	MTT	48 h	16.7 µM
COc1cc2ncnc(Nc3ccc(F)c(Cl)c3)c2cc1NC(=O)N/N=C/c1cccn1CCN1CCCCC1	MTT	72 h	2.18 µM
O=S(=O)(NN=Cc1cn(CCN2CCOCC2)c2ccccc12)c1ccc(-c2ccccc2)cc1	MTT	48 h	17.3 µM
Cc1nc(Nc2ncc(C(=O)Nc3c(C)cccc3Cl)s2)cc(N2CCN(CCO)CC2)n1	MTT	48 h	7.99 µM
COc1cc2c(Nc3ccc(NC(=O)c4ccccc4)cc3)ncnc2cc1OCCCN1CCOCC1	MTS	72 h	0.8 µM
COc1ccc(-c2nn(-c3ccc(S(C)(=O)=O)cc3)cc2C=N/N=c2\[nH]c(-c3ccc([N+](=O)[O-])cc3)cs2)cc1	MTT	48 h	2.15 µM
CCN(CC)CCn1cccc1/C=N/NC(=O)Nc1cc2c(Nc3ccc(F)c(Cl)c3)ncnc2cc1OC	MTT	72 h	0.57 µM
COc1ccc(O)c(/C=N/c2nc(Oc3ccccc3)nn2-c2ccc(C(=O)O)cc2)c1	MTT	–	27.5 µM
O=[N+]([O-])c1ccc(-c2nc3ccccc3[nH]2)cc1	MTT	48 h	27.2 µM
CC(=O)CC(=O)[c-]1cccc1.[Fe+2].c1cc[cH-]c1	MTT	96 h	54 µM
O=C(N/N=C/c1cccn1CCN1CCCCC1)Nc1cc2c(Nc3ccc(F)c(Cl)c3)ncnc2cc1O[C@H]1CCOC1	MTT	72 h	2.41 µM
COc1cccc2c1C(=O)c1c(O)c3c(c(O)c1C2=O)C[C@@](O)(C(=O)CO)C[C@@H]3O[C@H]1C[C@H](N)[C@H](O)[C@H](C)O1	–	48 h	1.2 µM
Oc1ncnc2cc(Nc3nc(-c4ccccc4)cs3)ccc12	MTT	–	6.21 µM
